Bioassay records (PubChem BioAssay)
RGS4 inh: RGS4 inhibitors, primary screen, cell-based, HEK293 M3R inducible RGS4, calcium flux | AID 463165, 2010 | Fluo-4 calcium flux; hits give high values; triggered by carbachol at its EC20 | 0.45% of 310,000 active | B-score at 10 µM;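 active = B-score, a plate-corrected calcium signal, over three deviations above library mean, with baseline fluorescence within five deviations of library mean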;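 note: RGS4 expression induced by doxycycline in cells with stable M3 receptor; B-score is computed from the integrated fluorescence ratio over baseline after carbachol; higher B-score means a larger calcium signal and so more RGS4 inhibition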
Target sequence (P49798 whole entry, looked up): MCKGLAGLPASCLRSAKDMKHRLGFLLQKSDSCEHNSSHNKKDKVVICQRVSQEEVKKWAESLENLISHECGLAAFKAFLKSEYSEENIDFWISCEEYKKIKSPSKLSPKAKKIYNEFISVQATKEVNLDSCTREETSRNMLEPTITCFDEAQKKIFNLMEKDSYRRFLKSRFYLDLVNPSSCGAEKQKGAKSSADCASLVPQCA
MrgX1 allo act: positive allosteric modulators of MrgX1, primary screen, HEK293 cells, Fluo-4 calcium flux. Mas-related G-protein coupled receptor member X1 (Homo sapiens), Q96LB2. FDSS; hits give high values. B-score at 10 µM. 0.63% of 310,000 active;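 active = plate-corrected calcium response at least 3 library SD above typical, normal starting fluorescence, not activating the receptor alone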;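 note: compound read alongside a low EC10 to EC30 dose of BAM8-22 agonist; peak minus trough fluorescence over baseline measured at the second addition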
Target sequence (Q96LB2 whole entry, looked up): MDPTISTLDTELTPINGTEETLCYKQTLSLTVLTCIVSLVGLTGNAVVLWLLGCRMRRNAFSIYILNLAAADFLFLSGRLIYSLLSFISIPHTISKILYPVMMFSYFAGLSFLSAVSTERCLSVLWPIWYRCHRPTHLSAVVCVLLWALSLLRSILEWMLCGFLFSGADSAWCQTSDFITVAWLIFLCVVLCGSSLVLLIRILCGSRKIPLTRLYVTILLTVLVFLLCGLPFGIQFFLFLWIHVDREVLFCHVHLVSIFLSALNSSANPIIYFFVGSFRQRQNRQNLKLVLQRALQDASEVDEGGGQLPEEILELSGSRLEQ
MrgX1 agonist: agonists of human MrgX1 receptor, primary screen, HEK293 cells, Fluo-4 calcium flux. Fluo-4 calcium fluorescence, agonist mode; hits give high values. B-score at 10 µM. 0.44% of 310,000 active. AID 588627, 2011;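 active = calcium response B-score plate-corrected fluorescence ratio at least 3 library SD, with starting fluorescence B-score inside 5 SD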
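Test system: HEK293 cells stably expressing human MrgX1 receptor; Input: fifteen thousand cells per well; Dosing: compound delivered in addition one of three; Schedule: overnight seeding, then 1 h dark dye loading; Technique: Fluo-4 NW calcium fluorescence; Measure: B-scored fluorescence response ratio; Controls: positive and negative controls per plate.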
RGS4 pot: RGS4 potentiators or activators, primary screen, cell-based, HEK293 M3R inducible RGS4, calcium flux; carbachol calcium flux Fluo4; hits give low values; B-score at 10 µM; 0.92% of 310,000 active; AID 463111, 2010;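 active = B-score of the integrated calcium signal more than 4 SD below the library mean, with starting fluorescence not abnormally high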;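 note: negative B-score means reduced calcium response which marks RGS4 activation or potentiation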
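test system = M3R-expressing HEK293 line, RGS4 induced by doxycycline | probe or stimulus = carbachol at ECmax as muscarinic agonist stimulus | timing = dye loading 30 min 37 °C, buffer rest 30 min RT | signal = calcium dye Fluo4 fluorescence | evaluation = B score from integrated fluorescence ratio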
MrgX1 antagonist: antagonists of human MrgX1 receptor, primary screen, HEK293 cells, Fluo-4 calcium flux; Mas-related G-protein coupled receptor member X1 (Homo sapiens), Q96LB2; BAM8-22 antagonism; hits give low values; B-score at 10 µM; 1.3% of 310,000 active;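 active = calcium-response B-score plate-corrected more than 3 library SD below zero, starting fluorescence within 5 deviations, no agonist response on first addition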;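 note: peak minus trough fluorescence over baseline after final BAM8-22 challenge near maximal dose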
* hit, by the source's call; i = inactive; x = no result given. An excerpt weighted towards active compounds, which were near 3.5% of everything screened.

SMILES	RGS4 inh	MrgX1 allo act	MrgX1 agonist	RGS4 pot	MrgX1 antagonist
COc1cccc(OCCOc2ccccc2[N+](=O)[O-])c1	i	i	i	i	i
c1ccc(CN2CCC(N3CCN(Cc4ccc5c(c4)OCO5)CC3)CC2)cc1	i	i	i	i	i
C/C(=N\Nc1ccc([N+](=O)[O-])cc1)c1ccc(O)cc1	i	i	i	i	-5.57*
COC(=O)C1=C(C)NC(C)=C(C(=O)OCC(C)C)C1c1ccccc1[N+](=O)[O-] (stereo not drawn)	i	i	30.9*	i	i
Cc1ccccc1OCC(=O)N(CC(C)C)c1c(N)n(CC(C)C)c(=O)[nH]c1=O	i	i	i	i	i
COC(=O)c1cc(C(=O)c2cc(F)ccc2O)cn2c(=O)c3c(C)c(C)sc3nc12	i	i	i	-6.95*	-4.67*
CN(C)S(=O)(=O)c1cccc(C(=O)OCC(=O)Nc2sccc2C(N)=O)c1	i	i	i	i	-4.97*
Cc1cccc(NC(=O)C23CCC(C)(/C(=N/O)C2)C3(C)C)c1 (stereo not drawn)	i	i	i	i	-5.8*
O=C(O)c1ccccc1Nc1cc(Cl)c2nonc2c1[N+](=O)[O-]	i	i	i	i	i
CCOc1ccc(CN2CCCC(CO)(Cc3ccccc3F)C2)cc1 (stereo not drawn)	i	i	64*	i	i
Cc1ccc(-c2nc3cc(Br)cnc3nc2-c2ccc(C)cc2)cc1	i	i	i	i	i
CCOc1ccc(CCNC(=O)c2cccc(S(=O)(=O)N3CC(C)OC(C)C3)c2)cc1OCC (stereo not drawn)	i	i	i	i	-6.47*
NC(=NCc1ccccc1)c1cccc([N+](=O)[O-])c1	i	i	i	i	i
Nc1nc(-c2ccccc2)c(-c2ccc([N+](=O)[O-])cc2)s1	i	i	i	i	-5.1*
O=C(CNC(=O)c1cccc(F)c1)OCCOc1cccc(Cl)c1	i	i	i	i	i
COc1cc(/C=N/N=C(N)N)ccc1OCc1ccc(Cl)cc1	i	i	29.8*	i	i
COC(=O)Cn1c(=NC(=O)c2ccc(Cl)s2)sc2cc(C)ccc21	i	i	i	i	-5.89*
O=C(O)/C=C/c1cn(-c2ccccc2)nc1-c1cccc([N+](=O)[O-])c1	i	i	i	i	i
Cc1ccc(CNC(=S)NC2CCCCC2)cc1	i	i	i	i	i
Cc1cc(Cl)ccc1NC(=O)CCC(=O)N/N=C/c1cccnc1	i	i	i	i	i
COc1ccc(/C=C2\SC(=S)N(NS(=O)(=O)c3ccc(C)cc3)C2=O)c(OC)c1	i	i	i	-8.19*	i
O=C1/C(=C\c2ccncc2)CCc2ccccc21	i	i	i	i	i
COc1ccc(S(=O)(=O)N(CC(=O)N2CCCCCC2)c2ccccc2OC)cc1	i	i	i	i	i
COCc1ccc(C(=O)NC2CCCN(Cc3ccccc3F)C2)o1 (stereo not drawn)	i	i	i	i	i
CCc1nnc2c(NCCc3ccccc3)nc3ccccc3n12	i	i	i	i	i
SMILES	RGS4 inh	MrgX1 allo act	MrgX1 agonist	RGS4 pot	MrgX1 antagonist
COc1ccc2noc3c2c1C(=O)c1ccccc1-3	i	i	i	-7.2*	i
COc1ccccc1N(CC(=O)NCCSCc1cccc(C)c1)S(=O)(=O)c1ccccc1	i	i	i	-8.58*	i
Cc1nn(CC(=O)N2CCOCC2)c(=O)c2ccccc12	i	i	i	i	i
CCOc1ccc(C2C(C#N)=C(N)N3C(=C2C#N)Sc2ccccc23)cc1 (stereo not drawn)	i	i	i	i	-4.83*
CNC(=O)COc1ccc(S(=O)(=O)Nc2ccc(C)cc2)cc1	i	i	i	i	i
O=C(NC(=S)NNC(=O)c1ccccc1O)c1ccco1	i	i	30.2*	i	i
COc1cc(NC(=O)NCC2CCN(Cc3ccccc3C)CC2)cc(OC)c1OC	i	i	i	-6.96*	i
COc1ccc(-c2csc3ncnc(N4CCN(S(=O)(=O)c5ccc(C(C)=O)cc5)CC4)c23)cc1	i	i	i	-6.99*	i
C=CCN1C(=O)/C(=C/c2ccc(OCC(=O)O)cc2)S/C1=N/c1nccs1	i	i	i	i	i
COC(=O)c1sc2cc([N+](=O)[O-])cc(SCC(C)C)c2c1N	i	i	i	i	-9.24*
Cc1nn(C)c(C)c1NC(=O)CSc1nc(C2CC2)nc2c1cnn2-c1ccccc1	i	i	i	i	i
O=C1Nc2cccnc2N(C(=O)CCl)c2ccccc21	i	i	i	i	i
CCc1ccc(C(=O)NNC(=O)c2cc(S(=O)(=O)N(C)C)ccc2N2CCCC2)cc1	i	i	i	i	i
NC(CCCCc1ccccc1)c1cccc2ccccc12 (stereo not drawn)	i	i	60.9*	i	i
CCOC(=O)COn1c(-c2cccc(Cl)c2)nc2ccc([N+](=O)[O-])cc21	i	i	i	i	-6.23*
O=[N+]([O-])c1cnc2ccccc2c1	i	i	i	i	i
O=C(N/N=C/c1ccccn1)c1cccc(S(=O)(=O)Nc2ccccc2Cl)c1	i	16.5*	i	i	i
CCOC(=O)c1cc2sccc2n1Cc1ccccc1	i	i	i	i	i
Cc1ccc(NC(=O)C2C3/C=C\CCCCC32)cc1 (stereo not drawn)	i	i	i	i	i
CN1CCCC(OC(=O)c2cccc(Br)c2)C1 (stereo not drawn)	i	i	i	i	i
CSc1ccc(CN(C)C(=O)c2cccc(S(=O)(=O)NCc3ccccc3)c2)cc1	i	i	i	i	-5.06*
Cc1ccc(CN(Cc2cc3cccc(C)c3[nH]c2=O)C(=S)NCCCN(C)C)cc1	i	9.71*	i	i	i
